# RGS4 act = RGS4 potentiators or activators, primary screen, cell-based, HEK293 M3R inducible RGS4, calcium flux. actives 0.92% (n = 310,000). B-score at 10 µM. carbachol calcium flux Fluo4; stronger effect = lower value. AID 463111, 2010;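 active = B-score of the integrated calcium signal more than 4 SD below the library mean, with starting fluorescence not abnormally high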;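 also: negative B-score means reduced calcium response which marks RGS4 activation or potentiation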
#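 Material: Inducible-RGS4 HEK293 cells carrying M3 receptor; also added: carbachol at ECmax as muscarinic agonist stimulus; incubation: compound preincubation 20 min at room temperature before agonist; signal: Fluo4-AM (2 µM) calcium-flux fluorescence, kinetic read; measure: integrated calcium ratio converted to B score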
# MrgX1 antagonist = antagonists of human MrgX1 receptor, primary screen, HEK293 cells, Fluo-4 calcium flux; BAM8-22 antagonism; stronger effect = lower value; actives 1.3% (n = 310,000); AID 588676, 2011; Mas-related G-protein coupled receptor member X1 (Homo sapiens), Q96LB2; B-score at 10 µM;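 active = calcium-response B-score plate-corrected more than 3 library SD below zero, starting fluorescence within 5 deviations, no agonist response on first addition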;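 also: peak minus trough fluorescence over baseline after final BAM8-22 challenge near maximal dose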
# Target sequence (Q96LB2 whole entry, looked up): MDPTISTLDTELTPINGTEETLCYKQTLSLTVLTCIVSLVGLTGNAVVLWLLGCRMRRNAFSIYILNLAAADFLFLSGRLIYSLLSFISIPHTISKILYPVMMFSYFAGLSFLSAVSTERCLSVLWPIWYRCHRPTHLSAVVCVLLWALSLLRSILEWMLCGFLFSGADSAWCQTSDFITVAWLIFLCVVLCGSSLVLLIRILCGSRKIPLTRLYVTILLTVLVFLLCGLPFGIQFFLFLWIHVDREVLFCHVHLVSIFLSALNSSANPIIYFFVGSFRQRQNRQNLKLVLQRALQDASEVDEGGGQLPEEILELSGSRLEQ
# MrgX1 PAM = positive allosteric modulators of MrgX1, primary screen, HEK293 cells, Fluo-4 calcium flux | FDSS; stronger effect = higher value | Mas-related G-protein coupled receptor member X1 (Homo sapiens), Q96LB2 | B-score at 10 µM | actives 0.63% (n = 310,000);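 active = plate-corrected calcium response at least 3 library SD above typical, normal starting fluorescence, not activating the receptor alone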;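 also: compound read alongside a low EC10 to EC30 dose of BAM8-22 agonist; peak minus trough fluorescence over baseline measured at the second addition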
# MrgX1 agonist = agonists of human MrgX1 receptor, primary screen, HEK293 cells, Fluo-4 calcium flux; Mas-related G-protein coupled receptor member X1 (Homo sapiens), Q96LB2; Fluo-4 calcium fluorescence, agonist mode; stronger effect = higher value; B-score at 10 µM; actives 0.44% (n = 310,000);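 active = calcium response B-score plate-corrected fluorescence ratio at least 3 library SD, with starting fluorescence B-score inside 5 SD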
#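 Test system: Stable human MrgX1 HEK293 cell line | Schedule: Overnight plating before 1 h dye loading | Read-out basis: Baseline-normalised fluorescence change ratio, B-scored | Detection: Kinetic calcium dye fluorescence, Fluo-4 NW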
# RGS4 block = RGS4 inhibitors, primary screen, cell-based, HEK293 M3R inducible RGS4, calcium flux; Regulator of G-protein signaling 4 (Homo sapiens), P49798; Fluo-4 calcium flux; stronger effect = higher value; triggered by carbachol at its EC20; B-score at 10 µM; actives 0.45% (n = 310,000); AID 463165, 2010;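 active = B-score, a plate-corrected calcium signal, over three deviations above library mean, with baseline fluorescence within five deviations of library mean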;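 also: RGS4 expression induced by doxycycline in cells with stable M3 receptor; B-score is computed from the integrated fluorescence ratio over baseline after carbachol; higher B-score means a larger calcium signal and so more RGS4 inhibition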
# Target sequence (P49798 whole entry, looked up): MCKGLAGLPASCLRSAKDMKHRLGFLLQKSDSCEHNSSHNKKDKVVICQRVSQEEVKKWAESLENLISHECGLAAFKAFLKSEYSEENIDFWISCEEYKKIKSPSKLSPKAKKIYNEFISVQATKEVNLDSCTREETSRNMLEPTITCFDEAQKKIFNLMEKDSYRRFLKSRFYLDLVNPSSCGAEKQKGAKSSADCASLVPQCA
# An asterisk follows results filed as active; i = inactive; · = no result given. Rows were chosen to be rich in hits. Some 3.5% of all compounds tested hit in one or more screens of this group.
SMILES,RGS4 act,MrgX1 antagonist,MrgX1 PAM,MrgX1 agonist,RGS4 block
CCOc1cc2c(cc1OCC)-n1cccc1C(c1cc(C)c(OC)cc1C)NC2 (stereo not drawn),i,-4.93*,i,i,i
COC(=O)C1C2c3ccccc3OC1(C)N=c1s/c(=C/c3cn(C)nc3C)c(=O)n12 (stereo not drawn),i,i,7.11*,i,i
C=CCc1ccc(OC)cc1,·,i,i,i,·
Cc1nc2ccccc2c(=O)n1/N=C/c1cc(Br)cc(Br)c1O,i,-8.59*,i,i,i
COc1ccc(-n2c(C)nc3ccccc3c2=O)c([N+](=O)[O-])c1,i,i,i,i,i
O=C(O)Cn1cc(/C=C2\C(=O)NC(=O)N(Cc3ccco3)C2=O)c2ccccc21,i,i,i,i,i
CN1C[C@H](CO)C=C2c3cccc4[nH]cc(c34)C[C@H]21,i,i,i,35.6*,i
C=C1C2[C@H](OC(C)=O)[C@@H]3CC(=O)[C@]4(C)OC[C@@]3(C)[C@@]4(O)[C@@H](OC(C)=O)[C@H](OC(C)=O)[C@@]2(COC(=O)c2ccccc2)[C@@H](OC(C)=O)C[C@@H]1O (stereo partly drawn),i,-5.39*,i,i,i
CCN(CC)C(=O)c1ccc2c(c1)C1C(Cl)C(Sc3ccccc3[N+](=O)[O-])CC1C(C(=O)O)N2 (stereo not drawn),i,-6.66*,i,i,i
C=C(C)[C@@H]1C2C(=O)O[C@H]1[C@H]1OC(=O)[C@@]34OC3C[C@]2(O)[C@@]14C (stereo partly drawn),·,-6.38*,i,i,·
COC(=O)C1=C(N)Oc2c(c(=O)oc3ccccc23)[C@]12C(=O)N(C)c1ccccc12,i,i,8.62*,i,i
CCN(CC)S(=O)(=O)c1ccc(NN=C(C#N)C#N)cc1,i,-7.38*,i,i,i
Cc1ccc(-c2cc(-c3ccc(C)cc3)[n+](C)o2)cc1,i,i,i,i,i
Clc1ccc(C[n+]2c(-c3ccccc3)cc(-c3ccccc3)cc2-c2ccccc2)cc1,-8.1*,-6.86*,i,i,i
Cc1cc(Oc2ccc(C(F)(F)F)cc2[N+](=O)[O-])c2c3c(c(=O)oc2c1)CCC3,i,i,i,i,i
C#CC1(OC(=O)c2ccccc2)CC(C)N(C)CC1C (stereo not drawn),-7.03*,i,i,i,i
CCOc1cccc(CNC2CN3CCC2CC3)c1 (stereo not drawn),i,i,i,i,i
CN1C(=O)C(=Cc2ccc(N3CCCCCC3)o2)C(=O)N(C)C1=S,·,i,i,28.6*,·
c1ccc2nc(OCCN3CC3)ccc2c1,i,i,i,i,i
Clc1cnc(Oc2ccc(Oc3ncc(Cl)cc3Cl)cc2)c(Cl)c1,i,i,12.6*,i,i
Cc1c(C=O)c2ccccc2n1Cc1ccc([N+](=O)[O-])cc1,i,-5.27*,i,i,i
COc1ccc(C2CN(C)CC2C(=O)c2ccc(C)cc2)cc1Cl (stereo not drawn),i,i,i,i,i
CNC(=O)O/N=C(\C)Cc1nnn(-c2cc(C)on2)n1,i,i,i,i,i
O=C(c1ccc(-c2ccccc2)c(F)c1)C1CCCN(CCO)C1 (stereo not drawn),i,i,i,i,i
CC[n+]1c(/C=C/N(C)c2ccccc2)sc2ccc(Cl)cc21,-9.53*,i,i,i,i
SMILES,RGS4 act,MrgX1 antagonist,MrgX1 PAM,MrgX1 agonist,RGS4 block
Nc1ccc2ccc3cccc[n+]3c2c1,-7.59*,i,i,i,i
CCn1cc(/C=c2/sc3n(c2=O)C2c4ccccc4OC(C)(N=3)C2C(=O)OC)c(C)n1 (stereo not drawn),i,i,i,i,i
OC(c1ccccc1)(c1ccccc1)C1CN2CCC1CC2 (stereo not drawn),-7.45*,i,i,i,i
O=C1NC(=O)C(=Cc2ccc3ccccc3c2)C(=O)N1,i,i,i,i,i
CCC1C=CC=CC[C@H](C)[C@@H](O)[C@](C)(O)C(=O)[C@@H](C)[C@H](O)[C@@H](C)C(=O)[C@H](C)[C@@H](O)[C@H](C)C=CC(=O)OC2[C@@H](C)C(CC1)OC1(CC[C@@H](C)C(C[C@H](C)O)O1)[C@@H]2C (stereo partly drawn),·,-4.83*,i,i,·
C[C@@H]1C2C[C@@]34COC(=O)C3=CC=C[C@H]4[C@@]13C[C@H](c1ccoc1)O[C@@H]3O2,·,i,i,i,·
CCC(C)n1c(O)c(/C=N/N2CCOCC2)c(=O)[nH]c1=S (stereo not drawn),i,i,i,i,i
CN[C@H]1C[C@H]2O[C@@](C)([C@H]1OC)n1c3ccccc3c3c4c(c5c6ccccc6n2c5c31)C(=O)NC4,i,i,10.2*,i,4.93*
CC1CCC(NCCc2ccc3c(c2)OCO3)CC1 (stereo not drawn),-7*,i,i,i,i
CC[N+](CC)(CC#CCO)CC#Cc1ccccc1,i,i,i,i,i
FC(F)(F)Oc1ccc(NC2=NCCCS2)cc1,i,i,i,i,i
Cc1ccc(-c2cc(-c3ccc(C)cc3)[n+](-c3ccc(C(=O)[O-])cc3)c(-c3ccc(C)cc3)c2)cc1,i,i,i,i,i
O=C1NC(=O)C(=Cc2ccc(Oc3ccc([N+](=O)[O-])cc3)cc2)C(=O)N1,i,i,7.02*,i,i
O=C(COc1ccc2ccc(=O)oc2c1)N1CCC(C(=O)O)(c2ccccc2)CC1,i,i,i,i,i
CCOC(=O)c1c(-n2c(C)cc(C=C3C(=O)NC(=S)NC3=O)c2C)sc2c1CCCC2,i,i,i,28.3*,i
CCC(C)n1c(O)c(C=NCC2CCCO2)c(=O)[nH]c1=S (stereo not drawn),-10.2*,i,i,i,i
CCOC(=O)c1cccc(-[n+]2c(-c3ccccc3)cc(-c3ccccc3)cc2-c2ccccc2)c1,-7.72*,-6.79*,i,i,i
CCCCCn1c(=O)c(C(=O)Nc2ccccc2)c(O)c2ccccc21,i,i,i,i,i
